Source: ChEMBL document CHEMBL1143162, “Synthesis and pharmacological evaluation of pyrazoline derivatives as new anti-inflammatory and analgesic agents” (Bioorg Med Chem Lett, 2008)

What was measured:
[1] = test system: Rattus norvegicus; experiment: Antiinflammatory activity against carrageenan-induced hind paw edema in rat at 41 umol/kg, po after 3 hrs relative to flurbiprophen; format: functional
Outline: (§1)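 Given orally to rats at a dose equimolar to 10 mg/kg (41 µmol/kg) of the reference drug. Paw-oedema % inhibition was calculated at both 3 h and 4 h after dosing.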

[2] = test system: Rattus norvegicus; experiment: Antiinflammatory activity against carrageenan-induced hind paw edema in rat at 41 umol/kg, po after 4 hrs relative to flurbiprophen; format: functional; outline: as §1
[3] = test system: Gastric mucosa; experiment: Inhibition of lipid peroxidation in mouse gastric mucosa tissue assessed as malondialdehyde level per 100 mg tissue relative to flurbiprophen; format: functional, tissue-based
Outline: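 Animals receive the oral dose used in the ulcerogenic study, equimolar to 30 mg/kg flurbiprofen. Lipid peroxidation in the tissue is read as MDA content in nmol per 100 mg tissue, given as mean ± SEM (n = 6). Comparison is against the standard by ANOVA with Dunnett's test.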

[4] = test system: Mus musculus; experiment: Ulcerogenic effect in mouse at 123 umol/kg, po relative to flurbiprophen; format: toxicity, organism-based; conditions: in vivo
Outline: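 Acute ulcerogenic test with oral dosing at an amount equimolar to 30 mg/kg flurbiprofen. Gastric damage is scored as a severity index, given as mean ± SEM (n = 6). Comparison is against the standard by ANOVA with Dunnett's multiple comparison test.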

[5] = test system: Mus musculus; experiment: Analgesic activity in mouse at 41 umol/kg, po by tail immersion method relative to flurbiprophen; format: functional
Outline: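 Tail-immersion test in mice, oral dose of 41 µmol/kg. Tail reaction time (s) was read before dosing (0 h) and 4 h after dosing. % inhibition was calculated relative to each animal's pre-treatment value. n = 6, compared by paired Student's t test.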

[6] = test system: Liver; experiment: Hepatotoxicity in rat assessed as hepatocyte necrosis; format: toxicity, tissue-based; conditions: hepatocytes

O=C(c1ccccc1)N1N=C(c2ccc(-c3ccccc3)cc2)CC1c1ccccc1 (stereo not drawn)
Activity [1]: 28.06%
Activity [2]: 33.32%

Cc1ccc(C2CC(c3ccc(-c4ccccc4)cc3)=NN2C(=O)c2ccccc2)cc1 (stereo not drawn)
Activity [1]: 29.82%
Activity [2]: 31.57%

CC(C(=O)O)c1ccc(-c2ccccc2)c(F)c1 (stereo not drawn) [FLURBIPROFEN]
Activity [3]: 7.51 nmol
Activity [1]: 73.68%
UI [4]: 1.666
Activity [5]: 69.5%
Activity [2]: 80.69%

Clc1ccccc1C1CC(c2ccc(-c3ccccc3)cc2)=NN1 (stereo not drawn)
Activity [1]: 31.57%
Activity [2]: 31.57%

Cc1ccc(C2CC(c3ccc(-c4ccccc4)cc3)=NN2)cc1 (stereo not drawn)
Activity [3]: 5.04 nmol
Activity [1]: 73.69%
Activity [6]: Non-toxic
UI [4]: 0.5
Activity [5]: 72.9%
Activity [2]: 82.45%

COc1ccc(C2CC(c3ccc(-c4ccccc4)cc3)=NN2)cc1OC (stereo not drawn)
Activity [1]: 35.08%
Activity [2]: 40.35%

COc1cc(OC)c(C2CC(c3ccc(-c4ccccc4)cc3)=NN2)c(OC)c1 (stereo not drawn)
Activity [3]: 5.58 nmol
Activity [1]: 80.7%
UI [4]: 0.833
Activity [5]: 28.6%
Activity [2]: 82.45%

CN(C)c1ccc(C2CC(c3ccc(-c4ccccc4)cc3)=NN2C(=O)c2ccccc2)cc1 (stereo not drawn)
Activity [1]: 33.32%
Activity [2]: 35.08%

CN(C)c1ccc(C2CC(c3ccc(-c4ccccc4)cc3)=NN2)cc1 (stereo not drawn)
Activity [1]: 33.33%
Activity [2]: 36.84%

c1ccc(-c2ccc(C3=NNC(c4ccccc4)C3)cc2)cc1 (stereo not drawn)
Activity [1]: 35.08%
Activity [2]: 38.6%

O=C(c1ccccc1)N1N=C(c2ccc(-c3ccccc3)cc2)CC1c1ccccc1Cl (stereo not drawn)
Activity [1]: 31.57%
Activity [2]: 38.59%

Clc1ccc(C2CC(c3ccc(-c4ccccc4)cc3)=NN2)cc1 (stereo not drawn)
Activity [1]: 22.8%
Activity [2]: 28.06%

O=C(c1ccccc1)N1N=C(c2ccc(-c3ccccc3)cc2)CC1c1ccc(Cl)cc1 (stereo not drawn)
Activity [1]: 35.08%
Activity [2]: 42.1%

COc1cc(OC)c(C2CC(c3ccc(-c4ccccc4)cc3)=NN2C(=O)c2ccccc2)c(OC)c1 (stereo not drawn)
Activity [3]: 5.18 nmol
Activity [1]: 73.68%
Activity [6]: Non-toxic
UI [4]: 0.583
Activity [5]: 43.2%
Activity [2]: 75.38%

COc1ccc(C2CC(c3ccc(-c4ccccc4)cc3)=NN2C(=O)c2ccccc2)cc1OC (stereo not drawn)
Activity [1]: 28.06%
Activity [2]: 35.08%

COc1ccc(C2CC(c3ccc(-c4ccccc4)cc3)=NN2)cc1 (stereo not drawn)
Activity [1]: 35.08%
Activity [2]: 36.83%

COc1ccc(C2CC(c3ccc(-c4ccccc4)cc3)=NN2C(=O)c2ccccc2)cc1 (stereo not drawn)
Activity [1]: 40.34%
Activity [2]: 47.36%
